Compounds with a hit are over-represented: about 3% of the library has one in this group of screens.
UCH37 DUB inh – human UCH37 deubiquitinating enzyme inhibition | Q9Y5K5 | purified proteasome/UCH37, Ub-AMC cleavage fluorescence | inhibition, % (test concentration not listed) | 0.33% of 330,000 active | AID 588478;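 active = mean inhibition over replicate wells above about 20%, limit read from the data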;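 also: 0% = compound-free wells with enzyme and 100% = wells lacking proteasome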
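Assay system: Proteasome-bound UCH37. Buffer or medium: pH 7.4 Tris-HCl (50 mM) with ovalbumin, ATP-MgCl2, DTT. Incubation: 30 min preincubation with enzyme, 25 min cleavage at room temperature. Measured by: fluorescence, ex 355 nm, em 460 nm. Read-out basis: percent inhibition. Control set: wells without proteasome as full block, compound-free enzyme plus substrate as uninhibited.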
MEKK3 PB1 HTS – raises or lowers MEK5 binding to the human MEKK3 PB1 domain; binding response (% of control), % at 10 µM; AID 1529; bead-based flow cytometry, Alexa488-MEK5 binding to MEKK3; actives lie on both sides; 0 = blocked by unlabeled MEK5, 100 = vehicle; 1.4% of 290,000 active;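 active = binding response more than 3 SD above or below the average of its plate-row segment, actives on both sides; inconclusive = wells at one plate position flagged as instrument error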;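 also: Alexa488 bead fluorescence after subtracting the streptavidin-only scavenger bead signal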
MEKK2 WT-MEK5 – raises or lowers MEK5 binding to wildtype human MEKK2 PB1 domain; 1.1% of 290,000 active; bead flow cytometry, Alexa488-MEK5 binding to MEKK2 WT; actives lie on both sides; AID 1531; binding response (% of control), % at 10 µM; Q9Y2U5; in the data active = binding response below about 67% or above about 130%; inconclusive = no clear call, values can overlap the other calls; inactive = in between
Apaf1 inhib – blocks human Apaf-1 apoptosome activity; inhibition, % at 20 µM; reconstituted apoptosome caspase-3 activity, DEVD-Rh110 fluorescence; 0.71% of 330,000 active; active = inhibition of at least 40% at 20 µM;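 also: plate controls were DMSO wells for no effect and DEVD-CHO caspase inhibitor wells for full effect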
Target sequence (O14727 whole entry, looked up): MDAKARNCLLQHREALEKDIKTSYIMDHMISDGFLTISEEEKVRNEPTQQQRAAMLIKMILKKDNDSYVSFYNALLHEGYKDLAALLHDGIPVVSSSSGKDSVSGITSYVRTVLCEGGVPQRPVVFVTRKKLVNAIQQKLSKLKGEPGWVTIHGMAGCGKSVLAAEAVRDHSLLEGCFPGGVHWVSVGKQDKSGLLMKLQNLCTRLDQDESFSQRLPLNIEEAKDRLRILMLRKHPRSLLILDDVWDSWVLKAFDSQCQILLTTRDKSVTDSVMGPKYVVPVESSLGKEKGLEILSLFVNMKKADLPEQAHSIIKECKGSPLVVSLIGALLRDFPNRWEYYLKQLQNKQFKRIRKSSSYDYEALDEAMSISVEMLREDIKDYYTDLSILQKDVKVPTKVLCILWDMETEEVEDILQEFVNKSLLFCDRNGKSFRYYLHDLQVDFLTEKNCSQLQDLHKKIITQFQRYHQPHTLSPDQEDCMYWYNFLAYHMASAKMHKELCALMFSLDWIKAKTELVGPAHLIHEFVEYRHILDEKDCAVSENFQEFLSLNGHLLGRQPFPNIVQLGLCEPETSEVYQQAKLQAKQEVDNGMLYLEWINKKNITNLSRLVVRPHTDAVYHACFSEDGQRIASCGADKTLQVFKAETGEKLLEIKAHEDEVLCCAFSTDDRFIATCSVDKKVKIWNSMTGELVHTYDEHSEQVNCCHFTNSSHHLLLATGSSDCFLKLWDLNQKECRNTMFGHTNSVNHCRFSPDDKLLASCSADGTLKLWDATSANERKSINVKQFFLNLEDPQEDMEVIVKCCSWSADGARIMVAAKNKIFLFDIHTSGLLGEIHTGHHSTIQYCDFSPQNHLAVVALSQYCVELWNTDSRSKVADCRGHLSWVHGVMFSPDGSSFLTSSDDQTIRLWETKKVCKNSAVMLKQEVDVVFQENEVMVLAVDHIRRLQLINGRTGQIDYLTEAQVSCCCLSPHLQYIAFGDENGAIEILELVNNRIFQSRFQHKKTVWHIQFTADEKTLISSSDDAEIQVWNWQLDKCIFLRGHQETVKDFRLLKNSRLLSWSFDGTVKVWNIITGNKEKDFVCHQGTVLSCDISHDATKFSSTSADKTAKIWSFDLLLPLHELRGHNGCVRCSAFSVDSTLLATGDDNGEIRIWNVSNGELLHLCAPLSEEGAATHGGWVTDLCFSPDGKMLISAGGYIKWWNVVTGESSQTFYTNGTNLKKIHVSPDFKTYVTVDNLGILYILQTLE
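Material: reconstituted apoptosome with Apaf-1, cytochrome c, caspase-9, procaspase-3, dATP; medium: pH 7.5 Hepes buffer with CHAPS, BSA, DTT; also added: cytochrome c and DEVD-Rh110 substrate; timing: 30 min plus 50 min, RT; signal: Rh110 fluorescence intensity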
MEKK2mut PB1 HTS – signal of MEK5 binding to mutant human MEKK2 PB1 domain | AID 1530 | 0.35% of 290,000 active | bead flow cytometry, Alexa488-MEK5 binding to MEKK2 mutant | percent response, % at 10 µM; in the data active = percent response above about 24%, passing the limit was not always enough
UBC13 polyUb – human UBC13 polyubiquitination inhibition; UBC13 polyubiquitin chain formation, TR-FRET; inhibition, % at 20 µM; 0.47% of 330,000 active; AID 485273; in the data active = inhibition above about 45%, passing the limit was not always enough; inconclusive = no clear call, values can overlap the other calls
Casp3 counter – caspase-3 inhibition (UBC13 counter-screen) | shares compounds with UBC13 polyUb | Recombinant caspase-3, Caspase-Glo 3/7 luminescence, 60 min | 4% of 1,400 active | inhibition, % at 20 µM;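 active = mean inhibition across replicates above about 26%, limit read from the data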;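 also: plate controls were DMSO with caspase-3 for no effect and DMSO wells lacking enzyme for full effect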
UBC13 conf – confirmation of human UBC13 polyubiquitin inhibitors; shares compounds with UBC13 polyUb; UBC13 polyubiquitination, TR-FRET, biochemical; inhibition, % at 10 µM; 68% of 1,400 active; in the data active = inhibition above about 45%; inconclusive = no clear call, values can overlap the other calls
Active calls of the source: *.

How did O=C(OC1CCOC1=O)c1cc(S(=O)(=O)N2CCOCC2)c(Cl)cc1Cl (stereo not given) do in these assays?
UCH37 DUB inh: 2; Apaf1 inhib: 1; UBC13 polyUb: -5

What do the screens show for `O=C1C(NS(=O)(=O)c2ccc(Br)cc2)=C(N2CCCCC2)C(=O)c2ccccc21`?
UCH37 DUB inh: 14; MEKK3 PB1 HTS: 100; MEKK2 WT-MEK5: 94; Apaf1 inhib: 36; MEKK2mut PB1 HTS: 0; UBC13 polyUb: -32

How did C#CCOCCOCCOCCNc1nc(N2CCN(C(=O)CCCCCCCCCCNC(=O)[C@H](CCCCN)n3cc(CCCC(=O)O)nn3)CC2)nc(N2CCN(C(=O)CCCCCCCCCCNC(=O)[C@H](CCCCN)n3cc(CCCC(=O)O)nn3)CC2)n1 do in these assays?
UCH37 DUB inh: 2; Apaf1 inhib: 18; UBC13 polyUb: 45*; Casp3 counter: 0; UBC13 conf: 35

How did COc1ccccc1NC(=O)CNC(=O)CC12CC3CC(CC(C3)C1)C2 do in these assays?
UCH37 DUB inh: 5; Apaf1 inhib: 8; UBC13 polyUb: 80*; Casp3 counter: 3; UBC13 conf: 79*

How did Cc1cccc(NC(=S)NCc2ccncc2)c1C do in these assays?
UCH37 DUB inh: 1; MEKK3 PB1 HTS: 91; MEKK2 WT-MEK5: 92; Apaf1 inhib: -15; MEKK2mut PB1 HTS: -3; UBC13 polyUb: 3

How did FC(F)(F)c1cc(-c2ccco2)nc(NCc2ccco2)n1 do in these assays?
UCH37 DUB inh: -7; MEKK3 PB1 HTS: 97; MEKK2 WT-MEK5: 99; Apaf1 inhib: 11; MEKK2mut PB1 HTS: 1; UBC13 polyUb: 4

What do the screens show for `O=C(COc1ccc(Cc2ccccc2)cc1)c1ccc(F)cc1`?
UCH37 DUB inh: 3; MEKK3 PB1 HTS: 99; MEKK2 WT-MEK5: 101; Apaf1 inhib: 16; MEKK2mut PB1 HTS: 1; UBC13 polyUb: 45*; Casp3 counter: 49*; UBC13 conf: 8

What do the screens show for `Cc1[nH]n(-c2ccccc2)c(=O)c1C(c1ccccc1C(=O)O)c1c(C)[nH]n(-c2ccccc2)c1=O`?
UCH37 DUB inh: 2; MEKK3 PB1 HTS: 103; MEKK2 WT-MEK5: 101; Apaf1 inhib: -4; MEKK2mut PB1 HTS: 5; UBC13 polyUb: 8

Results for COc1ccc(C2=Nn3c(nnc3-c3ccccc3F)SC2)cc1OC1CCOC1 (stereo not given) ?
UCH37 DUB inh: 4; Apaf1 inhib: 20; UBC13 polyUb: 46*; Casp3 counter: -1; UBC13 conf: 31

What do the screens show for `COC(=O)c1c(NC(=O)c2ccco2)sc2c1CCC2`?
UCH37 DUB inh: -19; MEKK3 PB1 HTS: 103; MEKK2 WT-MEK5: 98; Apaf1 inhib: 19; MEKK2mut PB1 HTS: 5; UBC13 polyUb: 12

How did N#Cc1ccsc1NC(=O)C1CCN(C(=O)c2ccc(Cl)cc2)CC1 do in these assays?
UCH37 DUB inh: 3; Apaf1 inhib: 6; UBC13 polyUb: 48*; Casp3 counter: -2; UBC13 conf: 79*

What do the screens show for `CCC(=O)NC(c1cc(Cl)c2ccccc2c1O)C(C)C` (stereo not given)?
UCH37 DUB inh: 3; Apaf1 inhib: 10; UBC13 polyUb: 71*; Casp3 counter: 2; UBC13 conf: 56*

What do the screens show for `CCN(Cc1cccc(OC)c1)CC1CCCN(CCc2cccc(OC)c2)C1` (stereo not given)?
UCH37 DUB inh: 4; MEKK3 PB1 HTS: 105; MEKK2 WT-MEK5: 116; Apaf1 inhib: 4; MEKK2mut PB1 HTS: 18; UBC13 polyUb: 7

What do the screens show for `CC(=O)NC(C)c1cc(Cl)c2ccccc2c1O` (stereo not given)?
UCH37 DUB inh: 0; Apaf1 inhib: -2; UBC13 polyUb: 63*; Casp3 counter: 5; UBC13 conf: 47*

What do the screens show for `CC(C)n1c(NCc2cc(Cl)ccc2O)nc2ccccc21`?
UCH37 DUB inh: 3; MEKK3 PB1 HTS: 107; MEKK2 WT-MEK5: 113; Apaf1 inhib: 15; MEKK2mut PB1 HTS: 8; UBC13 polyUb: 67*; Casp3 counter: 0; UBC13 conf: 54*

Results for CCn1c(O)c(N=NC(=S)NCC2CCCO2)c2ccccc21 (stereo not given) ?
UCH37 DUB inh: 9; MEKK3 PB1 HTS: 100; MEKK2 WT-MEK5: 99; Apaf1 inhib: 0; MEKK2mut PB1 HTS: 0; UBC13 polyUb: 77*; Casp3 counter: 2; UBC13 conf: 95*

What do the screens show for `Cc1ncc(CO)c(/C=N/NC(=S)Nc2ccc(Cl)c(Cl)c2)c1O`?
MEKK3 PB1 HTS: 101; MEKK2 WT-MEK5: 103; Apaf1 inhib: -16; MEKK2mut PB1 HTS: -1; UBC13 polyUb: 51*; Casp3 counter: -2; UBC13 conf: 28

What do the screens show for `C#CCOCCOCCOCCNc1nc(N2CCN(C(=O)CCCCCCCCCCNC(=O)[C@H](CCCCN)n3cc(CCCC(=O)O)nn3)CC2)nc(N2CCN(C(=O)CCCCCCCCCCNC(=O)[C@H](CCCN=C(N)N)n3cc(C[C@@H](C)CC)nn3)CC2)n1`?
UCH37 DUB inh: 2; Apaf1 inhib: 76*; UBC13 polyUb: 123*; Casp3 counter: -1; UBC13 conf: 126*

How did NC(=S)N=Nc1c(O)n(Cc2ccc(F)cc2)c2ccccc12 do in these assays?
UCH37 DUB inh: 2; MEKK3 PB1 HTS: 100; MEKK2 WT-MEK5: 97; Apaf1 inhib: 5; MEKK2mut PB1 HTS: 13; UBC13 polyUb: 73*; Casp3 counter: -1; UBC13 conf: 75*

What do the screens show for `CN1CCc2c(sc(NC(=O)c3ccc([N+](=O)[O-])o3)c2C(N)=O)C1`?
MEKK3 PB1 HTS: 100; MEKK2 WT-MEK5: 105; Apaf1 inhib: 22; MEKK2mut PB1 HTS: 11; UBC13 polyUb: -235
